The subject of test [1] is K562. The experiment in a line: Cytotoxicity against human K562 cells after 72 hrs by MTT assay. Format: cell-based. Particulars: K562, 72 h. An outline of the steps: (§1)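 Cells seeded at 2500-30 000 per well depending on growth characteristics, preincubated 24 h at 37 °C, 5% CO2. Compounds dissolved in 10% DMSO, added as four-fold dilutions, quadruplicate. 72 h exposure at 37 °C, 5% CO2, 100% humidity. MTT added for 1-4 h, formazan dissolved in 10% aqueous SDS (pH 5.5) overnight at 37 °C, OD 540 nm. Survival relative to control wells; TCS50 taken from dose-response curves.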

The nature of test [2]: Cytotoxicity against B2-4 cells after 72 hrs by MTT assay. Particulars: Homo sapiens, B2-4, 72 h. Format: cell-based. A digest of the protocol: as §1
A general note: Tetrazolium dyes change colour on reduction, which living cells bring about.

Test [3] has as its system HT-29. The experiment in a line: Cytotoxicity against human HT29 cells after 72 hrs by MTT assay. Format: cell-based. As to conditions: HT-29, 72 h. An outline of the steps: as §1
Test [4] deals with CCRF-CEM. Description: Cytotoxicity against human CEM cells after 72 hrs by MTT assay. The format is cell-based. An outline of the steps: as §1
For test [5], the system named is PC-3. The experiment in a line: Cytotoxicity against human PC3 cells after 72 hrs by MTT assay. The format is cell-based. As to conditions: PC-3, 72 h. An outline of the steps: as §1
In test [6] the test system is CCRF-CEM. The experiment in a line: Cytotoxicity against daunorubicin-resistant CEM-DNR-bulk cells after 72 hrs by MTT assay. Format: cell-based. Particulars: Homo sapiens. A digest of the protocol:
as §1

Test [7] in a line: Cytotoxicity against human U87-Mg cells after 72 hrs by MTT assay. Format: cell-based, U-87MG ATCC. As to conditions: U-87 MG. A digest of the protocol:
as §1

Test [8] relates to A549. The experiment in a line: Cytotoxicity against human A549 cells after 72 hrs by MTT assay. Format: cell-based. As to conditions: A549, 72 h. An outline of the steps:
as §1

Test [9] in a line: Cytotoxicity against human Pgp-positive multidrug-resistant K562-tax cells after 72 hrs by MTT assay. Format: ADME, cell-based. An outline of the steps:
as §1

For the compound `COC(=O)[C@]12CC[C@@H](C(C)C)[C@@H]1[C@H]1CC[C@@H]3[C@@]4(C)Cc5nccnc5C(C)(C)[C@@H]4CC[C@@]3(C)[C@]1(C)CC2`, the IC50 (in general, the concentration at which inhibition is half-maximal) in [1] was determined as 201 µM; in [2], 94 µM; in test [3], 164 µM; in test [4], 151 µM; in test [5], 227 µM; in [6] it was 235 µM. Moreover, the figures for the IC50 in [7], in test [8] and in test [9] were 231 µM, 220 µM and 91 µM, respectively.

`C=C(C)[C@@H]1CC[C@]2(C(=O)OC)CC[C@]3(C)[C@H](CC[C@@H]4[C@@]5(C)Cc6nc7ccccc7nc6C(C)(C)[C@@H]5CC[C@]43C)[C@@H]12`: the IC50 stood at 245 µM in test [1]; 47 µM in test [2]; 250 µM in test [3]; 250 µM in test [4]; 250 µM in test [5]; 250 µM in test [6]. The IC50 in [7], in test [8] and in test [9] was 250 µM throughout.

The values are drawn from ChEMBL document CHEMBL1142126, “Triterpenoid pyrazines and benzopyrazines with cytotoxic activity” (J Nat Prod, 2007).
